Assay results as given in EPA's CvTdb concentration-time database.

Key:
Rat [1] = test: concentration in brain after dosing; details: 2 min; dosed: 2-Methyltetrahydrofuran; 40 mg/kg; iv; Female; Harlan Sprague Dawley
Rat [2] = test: concentration in plasma after dosing; details: dosed: Fluorotelomer alcohol 8+2, 12 mg/kg, oral, Male, Harlan Sprague Dawley
Rat [3] = test: concentration in kidney after dosing; details: 12 h; dosed: Fluorotelomer alcohol 8+2; 24 mg/kg; oral; Male; Harlan Sprague Dawley
Rat [4] = test: concentration in kidney after dosing; details: 1 h; dosed: Fluorotelomer alcohol 8+2; 24 mg/kg; oral; Male; Harlan Sprague Dawley
Rat [5] = test: concentration in plasma after dosing; details: dosed: 678-39-7, 12 mg/kg, iv, Male, F344
Rat [6] = test: concentration in brain after dosing; details: 0.5 h; dosed: Fluorotelomer alcohol 8+2; 24 mg/kg; oral; Male; Harlan Sprague Dawley
Rat [7] = test: concentration in plasma after dosing; details: dosed: 678-39-7, 12 mg/kg, iv, Male, F344; remark: listed apart in the source
Rat [8] = test: concentration in plasma after dosing; details: dosed: Fluorotelomer alcohol 8+2, 12 mg/kg, oral, Male, Harlan Sprague Dawley; remark: listed apart in the source
Rat [9] = test: concentration in brain after dosing; details: 1 h; dosed: Fluorotelomer alcohol 8+2; 24 mg/kg; oral; Male; Harlan Sprague Dawley
Rat [10] = test: concentration in plasma after dosing; details: 18 h; dosed: Gemfibrozil; 50 mg/kg; oral; Male; Sprague-Dawley
Rat [11] = test: concentration in plasma after dosing; details: 15 h; dosed: Gemfibrozil; 50 mg/kg; oral; Male; Sprague-Dawley
Rat [12] = test: concentration in plasma after dosing; details: 0.5 h; dosed: Gemfibrozil; 4.29 mg/kg; oral; Male; Sprague-Dawley
Rat [13] = test: concentration in liver after dosing; details: 6 h; dosed: Perfluorohexanoic Acid; 80 mg/kg; oral; Female; Harlan Sprague Dawley
Rat [14] = test: concentration in kidney after dosing; details: 1 h; dosed: Perfluorohexanoic Acid; 80 mg/kg; oral; Male; Harlan Sprague Dawley
Rat [15] = test: concentration in kidney after dosing; details: 0.5 h; dosed: Perfluorohexanoic Acid; 80 mg/kg; oral; Male; Harlan Sprague Dawley
Rat [16] = test: concentration in liver after dosing; details: 12 h; dosed: Perfluorohexanoic Acid; 80 mg/kg; oral; Male; Harlan Sprague Dawley
Rat [17] = test: concentration in plasma after dosing; details: dosed: Perfluorohexanoic Acid, 40 mg/kg, oral, Male, Harlan Sprague Dawley
Rat [18] = test: concentration in brain after dosing; details: 1 h; dosed: Perfluorohexanoic Acid; 80 mg/kg; oral; Female; Harlan Sprague Dawley
Rat [19] = test: concentration in plasma after dosing; details: dosed: Perfluorohexanoic Acid, 40 mg/kg, oral, Male, Harlan Sprague Dawley; remark: listed apart in the source
Rat [20] = test: concentration in kidney after dosing; details: 0.5 h; dosed: Perfluorohexanoic Acid; 80 mg/kg; oral; Male; Harlan Sprague Dawley; remark: listed apart in the source
Rat [21] = test: concentration in kidney after dosing; details: 6 h; dosed: Perfluorohexanoic Acid; 80 mg/kg; oral; Male; Harlan Sprague Dawley
Rat [22] = test: concentration in plasma after dosing; details: dosed: Perfluorooctane Sulfonate, 2 mg/kg, iv, Male, F344
Rat [23] = test: concentration in kidney after dosing; details: 3360 h; dosed: Perfluorooctane Sulfonate; 2 mg/kg; oral; Female; Harlan Sprague Dawley
Rat [24] = test: concentration in kidney after dosing; details: 6 h; dosed: Perfluorooctane Sulfonate; 2 mg/kg; oral; Female; Harlan Sprague Dawley
Rat [25] = test: concentration in kidney after dosing; details: 864 h; dosed: Perfluorooctane Sulfonate; 2 mg/kg; oral; Female; Harlan Sprague Dawley
Rat [26] = test: concentration in brain after dosing; details: 24 h; dosed: Perfluorooctane Sulfonate; 20 mg/kg; oral; Male; Harlan Sprague Dawley
Rat [27] = test: concentration in kidney after dosing; details: 864 h; dosed: Perfluorooctane Sulfonate; 20 mg/kg; oral; Male; Harlan Sprague Dawley
Rat [28] = test: concentration in liver after dosing; details: 864 h; dosed: Perfluorooctane Sulfonate; 2 mg/kg; oral; Female; Harlan Sprague Dawley
Rat [29] = test: concentration in kidney after dosing; details: 1848 h; dosed: Perfluorooctane Sulfonate; 2 mg/kg; oral; Female; Harlan Sprague Dawley
Rat [30] = test: concentration in kidney after dosing; details: 24 h; dosed: Perfluorooctane Sulfonate; 20 mg/kg; oral; Female; F344
Rat [31] = test: concentration in liver after dosing; details: 864 h; dosed: Perfluorooctane Sulfonate; 20 mg/kg; oral; Male; Harlan Sprague Dawley
Rat [32] = test: concentration in liver after dosing; details: 864 h; dosed: Perfluorooctane Sulfonate; 20 mg/kg; oral; Female; F344
Rat [33] = test: concentration in brain after dosing; details: 3360 h; dosed: Perfluorooctane Sulfonate; 20 mg/kg; oral; Male; Harlan Sprague Dawley
Rat [34] = test: concentration in kidney after dosing; details: 24 h; dosed: Perfluorooctane Sulfonate; 20 mg/kg; oral; Male; Harlan Sprague Dawley
human = test: concentration in expired air after dosing; details: dosed: trichloroethylene, 100 ppm, inhalation, duration: 4 hr, person
Procedure, shortened: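 Data points giving concentration or amount against time came from published in vivo toxicokinetic studies and from two structured collections. PubMed searching, classifier screening and manual review located the studies. Most points were digitised from plot screenshots using WebPlotDigitizer, the rest were copied from tables, and all keep their reported units.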

CC1CCCO1 (configuration not stated) [2-Methyltetrahydrofuran]
Details	concentration in brain [ng/mL]
Rat [1]	38000

O=C(O)CCC(F)(F)C(F)(F)C(F)(F)C(F)(F)C(F)(F)C(F)(F)C(F)(F)F [Fluorotelomer acid 7+3]
Details	concentration in plasma [ng/mL]
Rat [2], 0.25 h	152
Rat [2], 6 h	522
Rat [5], 0.5 h	127
Rat [5], 9 h	159
Rat [7], 0.75 h	334
Rat [7], 12 h	90
Rat [8], 48 h	169
Rat [8], 192 h	26.3

Details	concentration in brain [ng/g]	concentration in kidney [ng/g]
Rat [3]	–	573
Rat [4]	–	568
Rat [6]	81.2	–
Rat [9]	128	–

Cc1ccc(C)c(OCCCC(C)(C)C(=O)O)c1 [Gemfibrozil]
Details	concentration in plasma [ng/mL]
Rat [10]	1510
Rat [11]	928
Rat [12]	424

O=C(O)C(F)(F)C(F)(F)C(F)(F)C(F)(F)C(F)(F)F [Perfluorohexanoic Acid]
Details	concentration in brain [ng/g]	concentration in kidney [ng/g]	concentration in liver [ng/g]
Rat [13]	–	–	820
Rat [14]	–	79900	–
Rat [15]	–	69600	–
Rat [16]	–	–	2130
Rat [18]	1270	–	–
Rat [20]	–	99400	–
Rat [21]	–	10600	–

concentration in plasma [ng/mL]
Details	0.25 h	0.75 h	6 h	12 h
Rat [17]	54000	–	31300	–
Rat [19]	–	78200	–	5210

O=S(=O)([O-])C(F)(F)C(F)(F)C(F)(F)C(F)(F)C(F)(F)C(F)(F)C(F)(F)C(F)(F)F [Perfluorooctane Sulfonate]
Rat [22]
Details	concentration in plasma [ng/mL]
12 h	4880
864 h	2120

Details	concentration in brain [ng/g]	concentration in kidney [ng/g]	concentration in liver [ng/g]
Rat [23]	–	1110	–
Rat [24]	–	8350	–
Rat [25]	–	3490	–
Rat [26]	11600	–	–
Rat [27]	–	19300	–
Rat [28]	–	–	8950
Rat [29]	–	2750	–
Rat [30]	–	132000	–
Rat [31]	–	–	98700
Rat [32]	–	–	77100
Rat [33]	890	–	–
Rat [34]	–	67900	–

ClC=C(Cl)Cl [trichloroethylene]
human
Details	concentration in expired air [ppm]
0.2505 h	6.43
0.4903 h	4.4
1.01 h	2.66
2.009 h	1.42
4.008 h	1.29
5.993 h	1.15
8.005 h	0.514
10.04 h	0.377
11.99 h	0.34
13.99 h	0.738
86 s	24.7
